# Results collected from several papers.
# Protocols differ between the studies behind these lines.
# Target: Serine/threonine-protein kinase mTOR (MTOR, Homo sapiens, UniProt P42345)
SMILES,test,conditions,quantity,value
CCc1ccccc1C(=O)Nc1n[nH]c2c(C)c(F)c(C3C(C#N)=C(C)N(C)C(C)=C3C#N)cc12,"cell-free assay, competition with immobilised ligand",1 µM,remaining binding,100%
CC(C)c1ccc(NC(=O)c2cccs2)c(-c2nc3ccccc3[nH]c2=O)c1,"enzyme activity, inhibitor",1 µM,activity vs control,85%
CCCS(=O)(=O)Nc1ccc(F)c(C(=O)c2c[nH]c3ncc(-c4ccc(Cl)cc4)cc23)c1F,"enzyme activity, inhibitor",1 µM,inhibition,< 10%
Cc1ccc(C(=O)NCc2ccsc2)cc1C#Cc1cn(C(C)C)c2ncnc(N)c12,"enzyme activity, inhibitor",1 µM,activity vs control,105%
CNCc1ccc(-c2cc(-c3nc(-c4ccc(S(=O)(=O)C(C)C)cc4)cnc3N)on2)cc1,"enzyme activity, inhibitor",0.4 µM,inhibition,0%
N[C@@H]1CCN(c2nccc(-c3cnn4ncccc34)n2)C1,binding,1 µM,remaining binding,99%
CCCCN(CCCC)C(=O)CN1C[C@@H](c2cc(OC)c3c(c2)OCO3)[C@H](C(=O)O)[C@H]1CC(C)(C)CCC,"cell-free assay, competition with immobilised ligand",1 µM,remaining binding,100%
CC(C)(C)c1nc2c(s1)c1nc(N)ncc1c1ccc(NS(=O)(=O)c3c(F)cccc3F)c(F)c12,"enzyme activity, inhibitor, radiometric",1 µM,remaining activity,103%
CN1CC(Oc2cnc(C#N)cc2-c2ccn3nc(NC(=O)C4CC4)cc3c2)C1,"enzyme activity, inhibitor",1 µM,inhibition,1%
CC(C)CCn1c(SCC(=O)Nc2ccccc2C(F)(F)F)nc2nccnc2c1=O,"enzyme activity, inhibitor",10 µM,inhibition,< 20%
Cn1cc(Cl)c2c(Oc3c(F)cc(Nc4cc(Cl)nc(N)n4)cc3F)ccnc21,"cell-free assay, competition with immobilised ligand",0.1 µM,remaining binding,85%
CCCOc1ccc(OC)c(F)c1C(=O)c1ccc(C(=O)N[C@@H]2CNC[C@H]2NC(=O)c2ccc3[nH]ncc3c2)cc1,"enzyme activity, inhibitor",10 µM,remaining activity,86%
Cc1cnc(NC2CCOCC2)nc1-n1cnc(C(=O)NC(CN)c2cc(F)cc(Cl)c2)c1 (centres unmarked),"enzyme activity, inhibitor, radiometric",1 µM,remaining activity,82%
CS(=O)(=O)NCC[C@H](NC(=O)c1cncc2c1cnn2-c1ccc(F)cc1)c1ccnc(S(C)(=O)=O)c1,"cell-free assay, competition with immobilised ligand",1 µM,remaining binding,88%
COc1cc2ncnc(Nc3ccc(Oc4ccccc4)cc3C)c2cc1OC,"enzyme activity, inhibitor",1 µM,inhibition,1%
CN([C@@H]1CCc2c(CC(=O)O)c3ccccc3n2C1)S(=O)(=O)c1ccc(F)cc1,"cell-free assay, competition with immobilised ligand",1 µM,remaining binding,100%
O=C(CSc1nc2nccnc2c(=O)n1CCc1ccccc1)Nc1nccs1,"enzyme activity, inhibitor",10 µM,inhibition,4%
